Reference: ChEMBL document CHEMBL3808293, “Antiproliferative activity and apoptosis inducing effects of nitric oxide donating derivatives of evodiamine” (Bioorg Med Chem, 2016)

Key:
BGC-823 = experiment: Induction of NO release in human BGC823 cells at 100 uM incubated for 1 hr by Griess assay; type: functional
Summary of the method: (§1)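 Cells exposed to 100 μM compound; the methods give 150 min, the results text 1 h. Cell lysates mixed with Griess reagent 10 min at 37 °C, absorbance read at 540 nm. Nitrite quantified against a sodium nitrite standard curve; 0.4% DMSO-treated cells gave background. Mean ± SD of three independent experiments.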

A549 = experiment: Antiproliferative activity against human A549 cells after 72 hrs by MTT assay; type: functional, cell-based; settings: A549, 72 h
Summary of the method: (§2)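 Cells pre-incubated 24 h at 37 °C, 5% CO2, then exposed to compounds for 72 h. MTT (5 mg/mL solution) added for a further 4 h, formazan dissolved in DMSO, OD read at 570 nm. Negative reference 0.1% DMSO; evodiamine and 5-Fu as positive references. IC50 is the concentration inhibiting 50% of growth; mean ± SD of three independent experiments.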

[1] = Antiproliferative activity against human BGC823 cells after 72 hrs by MTT assay; type: functional, cell-based; settings: BGC-823, 72 h; summary of the method: as §2
[2] = Antiproliferative activity against human L02 cells after 72 hrs by MTT assay; type: cell-based; settings: L02, 72 h; summary of the method: as §2
Bel-7402 = experiment: Induction of NO release in human Bel7402 cells at 100 uM incubated for 1 hr by Griess assay; type: functional; summary of the method: as §1
L02 = experiment: Induction of NO release in human L02 cells at 100 uM incubated for 1 hr by Griess assay; type: functional; summary of the method: as §1
[3] = Antiproliferative activity against human Bel7402 cells after 72 hrs by MTT assay; type: functional, cell-based; settings: Bel-7402, 72 h; summary of the method: as §2

IC50 (A549)	Structure (SMILES)	Activity (BGC-823)	IC50 [1]	IC50 [2]	Activity (Bel-7402)	Activity (L02)	IC50 [3]
> 100 µM	CN1c2ccccc2C(=O)N2CCc3c(n(CCCO[N+](=O)[O-])c4ccccc34)C21 (stereo unspecified)	83.8 µM	> 100 µM	> 100 µM	78.5 µM	19.4 µM	12.8 µM
> 100 µM	CN1c2ccccc2C(=O)N2CCc3c(n(CCCCCCO[N+](=O)[O-])c4ccccc34)C21 (stereo unspecified)	100 µM	> 100 µM	> 100 µM	104 µM	16.4 µM	28.8 µM
24.7 µM	COC(=O)CCC(=O)OCCOc1no[n+]([O-])c1S(=O)(=O)c1ccccc1		21.4 µM	43.3 µM			27.9 µM
0.98 µM	CN1c2ccccc2C(=O)N2CCc3c([nH]c4ccccc34)C21 (stereo unspecified)		1.16 µM	0.34 µM			1.23 µM
27.9 µM	O=C(O)CCC(=O)OCCOc1no[n+]([O-])c1S(=O)(=O)c1ccccc1		18 µM	38.7 µM			21.4 µM
